# Screens from PubChem.
# Only some compounds are listed: those with a hit (about 1.7% of all), similar ones and a draw of the others.
# ARNT-TACC3 inh: ARNT/TACC3 interaction disruption. AlphaScreen His-ARNT PAS-B/GST-TACC3 binding, luminescence; TACC3 fragment carries E629A point mutation. Q9Y6A5. actives 0.66% (n = 390,000). inhibition, % at 9.99 µM. AID 623870;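 active = mean inhibition of replicates at least 50% and at least half of replicates each reaching 50%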
# CAL PDZ FP-1: inhibitors of human CAL PDZ peptide binding; Q9HD26; purified CAL PDZ, TMR-peptide fluorescence polarization, 1 h; inhibition, % at 24.9 µM; actives 0.92% (n = 300,000); AID 602252;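 active = mean inhibition of at least 30% with at least half of replicates also reaching 30%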
# CAL PDZ FP-2: human CAL PDZ-peptide interaction inhibition; Q9HD26; inhibition, % at 20 µM; purified CAL PDZ, TMR-peptide fluorescence polarization, 1 h; actives 0.02% (n = 330,000); AID 504414;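 active = highest replicate inhibition of at least 40%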
#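 material = purified tagged CAL PDZ domain construct (CerCALP) | compound dosing = 20 µM, one dose | times = 1 h at RT | measured by = fluorescence polarization from S- and P-plane intensities, G-factor corrected | read-out = inhibition from polarization loss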
# Rce1 inhib: inhibitors of yeast Ras-converting enzyme; yeast membranes, quenched prenylated peptide cleavage fluorescence; calls only; actives 0.27% (n = 290,000); AID 2563;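 active = fall in fluorescence gain of 50% or more versus controls, with final raw signal at or below 3038400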
# Target sequence (Q03530 whole entry, looked up): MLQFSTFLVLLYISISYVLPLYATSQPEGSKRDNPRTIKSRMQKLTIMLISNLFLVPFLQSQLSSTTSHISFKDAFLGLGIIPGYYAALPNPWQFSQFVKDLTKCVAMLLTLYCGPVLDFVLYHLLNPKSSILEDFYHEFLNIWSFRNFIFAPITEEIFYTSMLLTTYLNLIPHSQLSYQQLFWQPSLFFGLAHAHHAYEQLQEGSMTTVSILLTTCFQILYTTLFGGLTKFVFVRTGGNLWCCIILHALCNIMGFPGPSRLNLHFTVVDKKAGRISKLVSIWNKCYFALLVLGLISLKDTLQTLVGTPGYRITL
# AI-2 QS modul: Vibrio harveyi AI-2 quorum sensing modulation | activity change, % at 7.5 µM | actives 0.4% (n = 300,000) | Vibrio harveyi JMH597 AI-2 luminescence/OD600 ratio, 9 h; hits give low values; strain lacks LuxN and CqsS sensors; 0 = neutral-control median; in the data active = activity change below about -75%, passing the limit was not always enough;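 also: luminescence divided by OD600 gain over 9 h not by final OD600 alone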
# Hits are given with their value; . = inactive; / = no result shown; + = active, no number.
SMILES,ARNT-TACC3 inh,CAL PDZ FP-1,CAL PDZ FP-2,Rce1 inhib,AI-2 QS modul
CNc1ncnc(Sc2nc(N)nc3nc[nH]c23)c1[N+](=O)[O-],.,.,.,/,/
Cc1ccc(S(=O)(=O)N2CCCCC2)cc1NC(=O)COC(=O)C1(C)CC1(Cl)Cl (centres undefined),.,67,.,/,/
COc1ccc(C(NC(=O)c2cccnc2)c2cc(Cl)c3cccnc3c2O)cc1OC (centres undefined),.,.,.,.,.
COc1cccc(C(=O)Nc2nnc(C3CCCO3)s2)c1 (centres undefined),.,.,.,.,-78.2
CN1C(=O)c2ccccc2C(C(=O)O)C1c1cn(C)c2ccccc12 (centres undefined),.,41,/,.,.
O=c1ccc2cc3c([nH]c4ccc(Br)cc43)oc-2c1O,.,.,48,.,.
COc1ccc(NC(C)=O)cc1NC(=O)CSc1nnc(-c2ccccn2)n1C,.,.,/,.,.
O=C1NC2(CCCCCC2)C(=O)N1Cc1ccccc1Br,.,48,.,.,.
O=C(CCn1cnnn1)Nc1ccc(Cl)cc1Cl,.,86,.,.,.
COc1cccc(-n2nnnc2S(C)(=O)=O)c1,.,.,.,.,-87
CC(C)NC(=O)NC(=O)COC(=O)c1ccccc1Oc1ccccc1,.,76,/,/,.
CC(C)(C)c1ccc(C(=O)NNc2ncccc2-n2cccc2)cc1,.,170,.,.,.
Cc1c(Cl)c([N+](=O)[O-])nn1CC(=O)NCc1cccnc1,.,.,.,.,.
Cc1ccc(C(=O)NC(=S)Nc2ccccc2C(F)(F)F)cc1,.,.,.,.,-87
COc1ccc(NC(=O)Nc2ccc3c(c2)[C@@H]2C[C@H](CC(=O)N4CCOCC4)O[C@@H](CO)[C@@H]2O3)cc1,.,/,/,/,/
C[C@@H]1CN([C@H](C)CO)C(=O)c2cc(NC(=O)C3CCCCC3)ccc2O[C@@H](C)CCCCO[C@@H]1CN(C)Cc1ccncc1,.,/,/,/,/
O=C(Cc1ccccc1)NCC(=O)N1CCc2ccccc2C1,.,.,.,.,.
COc1ccc(NC(=O)Nc2ccc3c(c2)C(=O)N([C@@H](C)CO)C[C@@H](C)[C@@H](CN(C)Cc2ccc(Oc4ccccc4)cc2)O3)cc1,.,/,/,/,/
O=c1c2ccccc2oc2cc(Br)ccc12,.,89.3,.,/,/
CSc1ncc(CN2CCCC(C(=O)c3ccc(C(C)(C)C)cc3)C2)cn1 (centres undefined),/,.,.,.,.
Cc1nc(C(=O)NNC(=O)c2ccc(C(F)(F)F)cc2)cs1,/,/,/,.,.
COc1ccc(CC(=O)NCC2CCCN(Cc3ccc(OC(F)(F)F)cc3)C2)cc1 (centres undefined),.,63,.,.,.
Cc1ccc(F)cc1NC(=O)CCc1c(C)nn(-c2ccc(N3CCCCC3)nn2)c1C,.,.,.,.,.
COc1ccc(-c2nc(C#N)c(NCCc3ccccc3)o2)cc1,.,.,.,.,.
CCC(CO)NCc1ccc(OC2CCCC2)cc1 (centres undefined),.,47,.,.,.
SMILES,ARNT-TACC3 inh,CAL PDZ FP-1,CAL PDZ FP-2,Rce1 inhib,AI-2 QS modul
O=C(Nc1cc(S(=O)(=O)N2CCCCC2)ccc1Cl)c1ccccc1NS(=O)(=O)c1ccc(F)cc1,.,.,.,+,.
COc1ccccc1CNC(=O)C[C@H]1C[C@H]2c3cc(NC(=O)Cc4ccncc4)ccc3O[C@H]2[C@@H](CO)O1,.,/,/,/,/
O=C(N/N=C/C=C\c1ccco1)c1ccccn1,68,.,.,.,.
COC(=O)c1ccc(CN2C(=O)c3ccccc3S2(=O)=O)cc1,.,55,/,.,.
Oc1c(C=NCc2ccccc2)sc2ccccc12,.,.,.,.,-91.6
O=C(CSc1nnc(CNC(=O)c2ccccc2)o1)c1ccc(Cl)cc1,.,.,.,.,.
COC(=O)c1[nH]c2ccc(Cl)cc2c1NC(=O)c1ccccc1[N+](=O)[O-],.,.,.,.,.
COc1ccc(NC(=O)Cn2c([N+](=O)[O-])cnc2C)cc1Cl,.,.,.,.,.
Cc1cccc(N2CCN(CC3CCCCC3)CC2)c1C,.,47.2,.,.,.
CN1[C@@H]2c3ccc(/C=C/c4ccccc4)c(=O)n3C[C@@H]2[C@@H](CO)[C@@H]1C(=O)NC1CCCCC1,.,/,/,/,/
O=C(CCS(=O)(=O)c1ccc(F)cc1)Nc1nnc(-c2ccc(F)cc2)o1,.,.,.,.,.
CCCCC(C(=O)NC1CCCC1)N(Cc1ccccc1)C(=O)c1snc(C(N)=O)c1N (centres undefined),.,.,.,.,.
CNS(=O)(=O)c1cccc(C(=O)OCC(=O)c2ccc[nH]2)c1,.,.,.,/,/
CC(C)(Oc1ccc(Cl)cc1)C(=O)NCc1ccc(S(N)(=O)=O)cc1,.,77.3,.,.,.
CCOP(=O)(c1ccccc1)c1nc(-c2ccccc2Cl)oc1N1CCCCC1 (centres undefined),.,/,.,+,.
CN(C)c1ccc(Nc2nc(N)c3ccccc3n2)cc1,50,.,.,.,.
COc1ccc(-c2ccc3c(c2)[C@@H]2[C@@H](CCN2C(=O)NC2CCCCC2)[C@H](CO)N3C)cc1,.,/,/,/,/
Cc1ccc(Cn2ncc(Cl)c(Cl)c2=O)cc1,.,.,.,.,.
COc1ccc(O)c(C(=O)c2coc(=N)c(C(=O)Nc3ccc(SC(F)F)cc3)c2)c1,.,40,.,.,.
O=S(=O)(N[C@@H]1CC[C@@H](CCn2cc(-c3ccccc3F)nn2)O[C@@H]1CO)c1ccc(Cl)cc1,.,/,/,/,/
Cc1oc(-c2ccccc2)cc1C(N)=O,.,.,.,.,.
CCCCn1c(-c2sccc2C)n[nH]c1=S,.,.,.,+,.
N#Cc1nccnc1S(=O)(=O)c1cccs1,/,/,/,.,-132
COc1cccc(/C=N/Nc2ccccc2C(=O)O)c1O,.,80.8,.,.,.
O=C(/C=C/c1ccccc1)NNC(=O)c1cccc(Cl)c1,.,/,.,.,.
SMILES,ARNT-TACC3 inh,CAL PDZ FP-1,CAL PDZ FP-2,Rce1 inhib,AI-2 QS modul
CN(Cc1ccccc1)C(=O)CN1C(=O)NC2(CCCC2)C1=O,.,.,.,/,/
CCOC(=O)c1[nH]ncc1[C@@H]1C[C@H]2CN(Cc3cccc(Cl)c3)C(=O)[C@]23CCCN13,.,46,.,.,.
O=C(CNC(=O)C1COc2ccccc2O1)N/N=C/c1ccc(O)cc1O (centres undefined),93.9,.,.,.,.
O=C(O)CN1CCN(CC(=O)O)CCN(CC(=O)O)CCN(CC(=O)O)CC1,59.5,.,.,.,.
N/C(=N\OC(=O)C1CC1)c1ccc([N+](=O)[O-])s1,.,.,.,/,-88
C/C(=N\NC(=O)CCCNc1ccccc1)c1ccncc1,.,.,.,.,.
O=C1/C(=C/c2ccc([N+](=O)[O-])cc2)Oc2cc(O)ccc21,.,.,.,.,-83
